The source made the active and inactive calls. No cut-off for these calls is given here.
Key:
[1] = tested on: Staphylococcus aureus; assay: In vivo anti-virulence activity against methicillin-resistant Staphylococcus aureus Mu50 infected in BALB/c mouse model assessed as reduction in bacterial load in heart at 0.05 mg bid for 3.5 days administered intraperitoneally 6 hrs post infection by serial dilution method; format: functional; design: scale not given: the % may be the effect or the level left
How it was run: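 Mice were challenged with 1.3 × 10^9 CFU Mu50. Compound was given intraperitoneally, either 24 h before or 6 h after infection. Log10 CFU was counted in kidneys and hearts.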

[2] = tested on: Staphylococcus aureus; assay: In vivo anti-virulence activity against methicillin-resistant Staphylococcus aureus LRSA202 infected in BALB/c mouse model assessed as reduction in bacterial load in heart at 0.1 mg bid for 3.5 days administered intraperitoneally 6 hrs post infection by serial dilution method relative to control; format: functional, organism-based
How it was run: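 Mice were infected by retro-orbital injection with LRSA56 (5.0 × 10^7 CFU) or LRSA202 (7.0 × 10^7 CFU). Compound was given intraperitoneally 6 h after infection. […] Log10 CFU was counted in kidneys and hearts, with groups compared by two-tailed Mann-Whitney test.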

[3] = tested on: Pseudomonas aeruginosa; assay: Antibacterial activity against Pseudomonas aeruginosa after 24 hrs by broth dilution method; format: functional
[4] = tested on: Staphylococcus aureus; assay: In vivo anti-virulence activity against methicillin-resistant Staphylococcus aureus NF65Y infected in BALB/c mouse model assessed as reduction in bacterial load in heart at 0.1 mg bid for 3.5 days administered intraperitoneally 6 hrs post infection by serial dilution method relative to vancomycin; format: functional, organism-based
How it was run: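 Mice infected retro-orbitally with S. aureus NF65Y (3.5 × 10^8 CFU) or XN108 (2.1 × 10^8 CFU). Test compound given i.p. b.i.d. starting 6 h post-infection. […] Log10 CFU per kidney and heart counted. Two-tailed Mann−Whitney test.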

[5] = Tmax in mouse at 10 mg/kg, po administered as single dose by LC-MS/MS analysis; format: ADME, organism-based; conditions: in vivo
[6] = tested on: Rattus norvegicus; assay: Toxicity in Sprague-Dawley rat at 60 to 1000 mg/kg, po administered as single dose assessed as poisoning symptoms measured immediately post administration; format: organism-based; conditions: in vivo
How it was run: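 Acute toxicity study: 30 rats randomly split into three groups and given a single oral dose (60, 250 or 1000 mg/kg) on day 1. Animals were watched for poisoning symptoms and mortality immediately after dosing and over a 2-week post-treatment period. Behaviour, water/food consumption and body weight were also tracked.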

[7] = molecular target: Cytochrome P450 2C8 (Homo sapiens, UniProt P10632); assay: Inhibition of CYP2C8 in human liver microsomes using paclitaxel as substrate upto 10 uM after 20 mins in presence of NADPH by LC-MS/MS analysis; format: ADME
[8] = tested on: Staphylococcus aureus; assay: In vivo anti-virulence activity against Staphylococcus aureus Newman infected in BALB/c mouse model assessed as reduction in bacterial load in heart at 0.4 mg bid for 3.5 days administered orally 6 hrs post infection by serial dilution method relative to vancomycin; format: functional; design: scale not given: the % may be the effect or the level left
How it was run: (§1)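 Mice got 3.1 × 10^7 CFU S. aureus Newman by retro-orbital injection. Oral compound was given b.i.d. for 3.5 d, starting 6 h after infection. […] Log10 CFU was counted per kidney and per heart.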

[9] = Inhibition of CrtN in methicillin-resistant Staphylococcus aureus NRS70 assessed as reduction in staphyloxanthin levels after 48 hrs by spectrophotometric method-based pigment inhibition assay
[10] = Inhibition of CrtN in methicillin-resistant Staphylococcus aureus LRSA56 assessed as reduction in staphyloxanthin levels after 48 hrs by spectrophotometric method-based pigment inhibition assay
[11] = molecular target: T1, 4,4'-diapophytoene desaturase (4,4'-diaponeurosporene-forming) (Staphylococcus aureus (strain Mu50 / ATCC 700699)) (UniProt Q99R76); conditions: Staphylococcus aureus subsp. aureus Mu50; 1 uM
T1 sequence (whole entry): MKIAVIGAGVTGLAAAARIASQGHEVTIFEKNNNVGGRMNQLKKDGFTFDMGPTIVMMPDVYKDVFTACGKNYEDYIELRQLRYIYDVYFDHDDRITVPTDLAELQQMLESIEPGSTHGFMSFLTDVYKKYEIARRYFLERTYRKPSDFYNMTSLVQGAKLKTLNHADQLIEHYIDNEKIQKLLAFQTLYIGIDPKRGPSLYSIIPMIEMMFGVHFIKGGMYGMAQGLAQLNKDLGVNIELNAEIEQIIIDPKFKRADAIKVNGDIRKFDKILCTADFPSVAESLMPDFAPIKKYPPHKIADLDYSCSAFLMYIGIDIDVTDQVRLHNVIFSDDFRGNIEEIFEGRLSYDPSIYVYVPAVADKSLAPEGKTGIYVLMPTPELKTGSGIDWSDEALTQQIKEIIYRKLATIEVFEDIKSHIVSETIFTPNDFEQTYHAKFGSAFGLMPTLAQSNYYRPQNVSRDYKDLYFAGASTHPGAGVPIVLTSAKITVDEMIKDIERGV

[12] = Clearance in Sprague-Dawley rat at 5 mg/kg, iv administered as single dose by LC-MS/MS analysis; format: ADME, organism-based; conditions: in vivo
[13] = molecular target: Cytochrome P450 2C9 (Homo sapiens, UniProt P11712); assay: Inhibition of CYP2C9 in human liver microsomes using diclofenac as substrate upto 10 uM after 10 mins in presence of NADPH by LC-MS/MS analysis; format: ADME
[14] = tested on: Staphylococcus aureus; assay: In vivo anti-virulence activity against Staphylococcus aureus Newman infected in BALB/c mouse model assessed as reduction in bacterial load in heart at 0.2 mg bid for 3.5 days administered orally 6 hrs post infection by serial dilution method relative to vancomycin; format: functional; design: scale not given: the % may be the effect or the level left; how it was run: as §1
[15] = tested on: Staphylococcus aureus; assay: In vivo anti-virulence activity against Staphylococcus aureus Newman infected in BALB/c mouse model assessed as reduction in bacterial load in kidney at 0.4 mg bid for 3.5 days administered orally 6 hrs post infection by serial dilution method relative to control; format: functional; design: scale not given: the % may be the effect or the level left; how it was run: as §1
[16] = tested on: Liver; assay: (§2) Half life in human liver microsomes at 2 uM after 60 mins in presence of NADPH by LC-MS/MS method; format: ADME, microsome; conditions: microsomes, 1 h, 2 µM
[17] = Inhibition of CrtN in methicillin-resistant Staphylococcus aureus LRSA202 assessed as reduction in staphyloxanthin levels after 48 hrs by spectrophotometric method-based pigment inhibition assay
[18] = Half life in Sprague-Dawley rat at 10 mg/kg, po administered as single dose by LC-MS/MS analysis; format: ADME, organism-based; conditions: in vivo
[19] = tested on: Rattus norvegicus; assay: Toxicity in Sprague-Dawley rat at 60 to 1000 mg/kg, po administered as single dose assessed as mortality measured during 2 weeks post administration; format: organism-based; conditions: in vivo, 336 h
How it was run: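 Rats, 30 in total, randomised into three groups. Each received a single oral dose of 60, 250 or 1000 mg/kg on day 1. Poisoning symptoms, mortality, behaviour, water and food consumption and body weight monitored immediately and over 2 weeks.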

[20] = Inhibition of CrtN in methicillin-resistant Staphylococcus aureus HS663 assessed as reduction in staphyloxanthin levels after 48 hrs by spectrophotometric method-based pigment inhibition assay
[21] = molecular target: Voltage-gated inwardly rectifying potassium channel KCNH2 (Homo sapiens, UniProt Q12809); assay: Inhibition of human ERG expressed in CHO cells at -80 mV holding potential after 3 mins by QPatch test; format: cell-based
[22] = as §2; format: ADME, microsome; conditions: liver microsomes

Cytochrome P450 2C8, sequence (P10632 whole entry): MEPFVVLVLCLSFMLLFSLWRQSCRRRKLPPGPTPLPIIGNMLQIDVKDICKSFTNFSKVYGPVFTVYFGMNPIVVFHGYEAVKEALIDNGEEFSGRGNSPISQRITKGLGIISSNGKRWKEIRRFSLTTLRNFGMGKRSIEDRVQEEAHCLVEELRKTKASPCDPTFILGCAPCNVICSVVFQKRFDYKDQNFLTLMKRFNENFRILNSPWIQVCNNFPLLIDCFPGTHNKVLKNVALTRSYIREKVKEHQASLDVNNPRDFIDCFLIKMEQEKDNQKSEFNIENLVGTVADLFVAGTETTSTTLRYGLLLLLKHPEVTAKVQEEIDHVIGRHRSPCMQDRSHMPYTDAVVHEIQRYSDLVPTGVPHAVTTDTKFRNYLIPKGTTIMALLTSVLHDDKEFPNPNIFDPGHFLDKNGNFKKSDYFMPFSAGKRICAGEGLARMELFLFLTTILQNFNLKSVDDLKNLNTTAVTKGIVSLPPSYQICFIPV
Cytochrome P450 2C9, sequence (P11712 whole entry): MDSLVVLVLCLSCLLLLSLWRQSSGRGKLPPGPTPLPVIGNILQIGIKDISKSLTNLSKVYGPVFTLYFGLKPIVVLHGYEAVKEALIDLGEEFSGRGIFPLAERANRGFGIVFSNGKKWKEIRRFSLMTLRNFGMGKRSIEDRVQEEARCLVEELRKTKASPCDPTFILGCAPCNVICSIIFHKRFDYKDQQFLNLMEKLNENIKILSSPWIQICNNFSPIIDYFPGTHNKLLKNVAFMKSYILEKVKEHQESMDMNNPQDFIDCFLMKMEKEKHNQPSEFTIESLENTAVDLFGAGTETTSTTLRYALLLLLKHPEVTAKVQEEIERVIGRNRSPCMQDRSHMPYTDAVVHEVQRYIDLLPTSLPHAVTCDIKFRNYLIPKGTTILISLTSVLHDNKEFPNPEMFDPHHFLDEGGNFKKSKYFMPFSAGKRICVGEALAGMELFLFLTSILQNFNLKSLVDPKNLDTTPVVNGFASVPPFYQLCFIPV
Voltage-gated inwardly rectifying potassium channel KCNH2, sequence (Q12809 whole entry): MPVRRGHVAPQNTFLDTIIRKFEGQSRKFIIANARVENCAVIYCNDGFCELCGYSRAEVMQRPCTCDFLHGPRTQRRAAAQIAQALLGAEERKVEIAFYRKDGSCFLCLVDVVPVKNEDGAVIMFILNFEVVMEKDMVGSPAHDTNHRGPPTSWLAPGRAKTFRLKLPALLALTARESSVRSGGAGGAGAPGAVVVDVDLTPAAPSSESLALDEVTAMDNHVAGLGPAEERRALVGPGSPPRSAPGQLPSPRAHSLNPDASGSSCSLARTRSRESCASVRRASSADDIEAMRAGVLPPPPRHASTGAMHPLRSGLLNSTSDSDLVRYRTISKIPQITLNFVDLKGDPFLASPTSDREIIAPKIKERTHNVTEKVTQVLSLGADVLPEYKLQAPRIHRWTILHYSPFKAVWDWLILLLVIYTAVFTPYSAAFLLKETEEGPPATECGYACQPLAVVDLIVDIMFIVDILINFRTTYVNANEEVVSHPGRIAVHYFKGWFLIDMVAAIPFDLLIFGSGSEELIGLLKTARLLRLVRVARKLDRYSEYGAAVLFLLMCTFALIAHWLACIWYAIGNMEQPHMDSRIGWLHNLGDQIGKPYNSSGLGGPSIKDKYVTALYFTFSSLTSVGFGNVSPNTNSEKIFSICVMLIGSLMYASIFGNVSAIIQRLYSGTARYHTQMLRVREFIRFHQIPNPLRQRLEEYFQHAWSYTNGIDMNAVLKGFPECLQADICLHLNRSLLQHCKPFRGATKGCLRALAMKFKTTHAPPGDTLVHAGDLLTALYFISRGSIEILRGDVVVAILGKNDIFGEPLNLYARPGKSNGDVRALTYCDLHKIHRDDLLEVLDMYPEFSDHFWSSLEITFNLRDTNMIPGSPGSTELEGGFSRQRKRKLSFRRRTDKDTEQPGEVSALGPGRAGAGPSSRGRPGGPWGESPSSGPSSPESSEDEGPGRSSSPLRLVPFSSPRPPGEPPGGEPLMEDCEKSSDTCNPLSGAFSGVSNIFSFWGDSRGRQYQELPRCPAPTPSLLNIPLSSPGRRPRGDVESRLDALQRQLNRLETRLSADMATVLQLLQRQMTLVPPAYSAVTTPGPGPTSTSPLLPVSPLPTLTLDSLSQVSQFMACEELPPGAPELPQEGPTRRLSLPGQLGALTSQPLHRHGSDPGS

CN(C/C=C/c1ccc(-c2ccccc2)cc1)Cc1coc2ccccc12.Cl
Activity [1]: >99.8%
Activity [2]: Active
MIC [3]: > 500 µg/mL
Activity [4]: Active
Tmax [5]: 2 h
Activity [6]: Non-Toxic
IC50 [7]: > 10000 nM
Activity [8]: >55.3%
IC50 [9]: 1.7 nM
IC50 [10]: 1.8 nM
Survival [11]: 0.4%
clearance [12]: 29.2 mL/min/kg
IC50 [13]: > 10000 nM
Activity [14]: >55.3%
Activity [15]: 90%
t1/2 [16]: 0.845 h
IC50 [17]: 1.6 nM
half-life [18]: 1.29 h
Activity [19]: Non-Toxic
IC50 [20]: 0.02 nM

CN(C/C=C/c1ccc(-c2ccccc2)cc1)Cc1cccc2cc[nH]c12.Cl
IC50 [21]: > 40000 nM
half-life at 2 µM [22]: 1.56 h
